# Shown are actives, neighbours in structure and some others; about 3.3% of the full set was active somewhere.
# PRMT1 FP inh: PRMT1 methyltransferase inhibitors, primary screen, biochemical, fluorescence polarization; Protein arginine N-methyltransferase 1 (Homo sapiens), Q99873; recombinant PRMT1, activity-based probe fluorescence polarization; inhibition, % at 2.79 µM; hit rate 1.3% among 370,000;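 active = inhibition above about 21% made by adding two undisclosed values, limit read from the data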
# mABHD4 FP: ABHD4 inhibitors, primary screen, biochemical, fluorescence polarization, mouse. (Lyso)-N-acylphosphatidylethanolamine lipase (Mus musculus), Q8VD66. purified mABHD4, FP-Rh probe fluorescence polarization. inhibition, % at 8.92 µM. hit rate 0.54% among 370,000. AID 720543, 2013;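 active = inhibition exceeding the mean over every tested compound plus 3 SD, cut at about 30% in these data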;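 note: 0% = plate median of compound wells and 100% = S159A mutant with DMSO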
#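 Assay system: Wild-type mouse ABHD4 protein | Medium: HEPES pH 7.0 buffer, 150 mM NaCl, 0.01% Pluronic F-127 | Incubation: Enzyme–compound pre-incubation 45 min, then probe 60 min, both 25 °C | Technique: Fluorescence polarization with parallel and perpendicular emission, 525/598 nm | Evaluation: % inhibition of FP-Rh probe binding versus controls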
# rCAG binder: binders of r(CAG) RNA repeats, primary screen, biochemical, fluorescence. r(CAG) RNA repeat, TO-PRO-1 dye displacement fluorescence. inhibition, % at 3 µM. hit rate 1.3% among 370,000. AID 651821, 2012;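 active = inhibition above the plate cutoff, the mean of all test compounds on that plate plus 3 SD, cut at about 35% in these data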;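 note: 0% = DMSO alone and 100% = 100 µM mitoxantrone as full dye displacement; higher means more dye released from RNA so lower well fluorescence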
# TCR CD3 inh: inhibitors of human TCR-CD3 interaction, primary screen, biochemical, fluorescence, TAMRA-labeled TCR probe; inhibition, % at 9.4 µM; hit rate 0.37% among 360,000; in the data active = inhibition above about 19%;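 note: recombinant mutant TCR 2C K166C tagged with TAMRA read by polarization; 0% = receptor in buffer alone and 100% = receptor with positive control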
# SIAE inh: human SIAE inhibitors, primary screen, biochemical, fluorescence polarization, FP-Rh probe, 1536-well HTS; Sialate O-acetylesterase (Homo sapiens), Q9HAT2; SIAE FP-Rh probe binding; inhibition, % at 9.66 µM; hit rate 0.69% among 370,000; AID 1053197, 2014;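 active = inhibition above a cutoff: mean of compounds within the control limits plus 3 SD of those, cut at about 17% in these data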;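 note: 0% = plate median of compound wells and 100% = probe without SIAE protein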
# Target sequence (Q9HAT2 whole entry, looked up): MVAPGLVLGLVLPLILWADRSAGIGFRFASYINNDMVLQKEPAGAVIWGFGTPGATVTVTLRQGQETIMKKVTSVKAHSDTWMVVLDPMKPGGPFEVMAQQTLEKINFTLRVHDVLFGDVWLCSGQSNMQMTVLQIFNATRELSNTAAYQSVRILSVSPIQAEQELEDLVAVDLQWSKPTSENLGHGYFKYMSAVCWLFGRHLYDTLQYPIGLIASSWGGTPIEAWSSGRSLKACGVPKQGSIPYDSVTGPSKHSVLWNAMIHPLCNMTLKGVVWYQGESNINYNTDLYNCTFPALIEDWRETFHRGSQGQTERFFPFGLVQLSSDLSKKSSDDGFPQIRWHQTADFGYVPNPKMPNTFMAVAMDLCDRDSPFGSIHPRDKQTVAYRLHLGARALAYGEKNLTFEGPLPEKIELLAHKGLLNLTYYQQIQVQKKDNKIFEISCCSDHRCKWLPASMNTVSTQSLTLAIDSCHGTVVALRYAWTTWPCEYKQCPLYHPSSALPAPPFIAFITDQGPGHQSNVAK
# * hit, by the source's call; · = no result given.
SMILES,PRMT1 FP inh,mABHD4 FP,rCAG binder,TCR CD3 inh,SIAE inh
CCOC(=O)[C@@]12CCCC=C1N(CCc1ccc(Cl)cc1)C(=O)[C@H]2CC(=O)NCc1cccc(C(F)(F)F)c1,0,-8,3,·,-3
C=C1C(=O)c2sccc2C(c2ccc(OC)c(OC)c2)C1COC(C)=O (stereo unspecified),24*,-5,1,-9,1
COc1ccc(NC(=O)c2cc(Br)c(Br)s2)cn1,-4,-22,7,2,-18
Cc1cccc(NC2=C(NC(=O)c3ccccc3)C(=O)c3ccccc3C2=O)c1,29*,15,7,7,13
COc1cc(/C=C2/C(=O)NN(c3ccc(Cl)cc3)C2=O)ccc1OC(=O)c1ccco1,17,29,76*,9,2
Cc1ccc(C(=O)NC(=S)NNS(=O)(=O)c2ccc(C)cc2)cc1,23*,22,22,5,1
O=C(O)C1OC(Oc2cc3oc(-c4ccccc4)cc(=O)c3c(O)c2O)C(O)C(O)C1O (stereo unspecified),28*,21,13,1,5
CC(=O)C(C(C)=O)c1c(Cl)c(O)c(O)c2c(C(=O)c3ccccc3)coc12,79*,43*,9,-2,-1
Cc1cc(NC(=O)c2ccc(NS(=O)(=O)c3ccccc3)cc2)no1,0,2,5,·,-3
CCOc1ccccc1CNC(=O)c1ccc2c(c1)N(CC)CCS2,23*,6,7,1,15
O=C(NCC1CCCO1)c1ccc2c(c1)N(Cc1ccccc1)C(=O)CS2=O (stereo unspecified),24*,0,6,3,-3
O=C(Cn1nnc(-c2ccccc2F)n1)Nc1ccc(F)cc1F,-3,6,-1,·,5
COc1ccccc1NC(=O)CSc1nc(O)cc(=O)n1-c1ccccc1OC,3,-22,40*,2,-7
CCCC[C@H](C(=O)N(C)c1ccccc1)[C@@H](O)c1ccc(Cl)cc1,1,-6,2,·,3
CC(Oc1ccccc1)C(=O)N=C1SC2CS(=O)(=O)CC2N1CCc1ccccc1 (stereo unspecified),-1,-4,-1,3,1
Cc1sc2nc(SCC(=O)Nc3ccc(S(N)(=O)=O)cc3)[nH]c(=O)c2c1C,0,-3,19,10,-17
CCc1ccc(S(=O)(=O)/N=C2\C=C(Nc3ccc(C(=O)O)cc3)C(=O)c3ccccc32)cc1,3,54*,89*,-1,13
N/C(=N\c1nc(CSc2nnnn2-c2ccccc2)cc(=O)[nH]1)Nc1ccccc1,-4,2,1,5,-1
CCN1CCc2c(sc(NC(=O)c3ccc4ccccc4c3)c2C(N)=O)C1,1,-4,10,1,-11
CCOC(=O)c1cc2n(c1/N=C/N(C)C)-c1ccccc1C2=O,23*,4,-1,-7,0
COc1ccc(N2C(=O)CC(N3CCOCC3)C2=O)cc1 (stereo unspecified),21*,-3,3,1,0
O=C(Nc1ccc(F)cc1)Nc1c(-c2ccc(F)cc2)nc2ncccn12,0,1,7,·,-1
CC(=O)Nc1sc(N/N=C\c2ccc(O)cc2)nc1-c1cccs1,23*,2,22,-7,0
Cn1cc(C(=O)Nc2ccc(F)c(Cl)c2)cn1,-2,5,1,9,4
COc1ccc(C2C(C(=O)Nc3cc(OC)c(OC)c(OC)c3)CCC(=O)N2c2ccc(OC)cc2)cc1 (stereo unspecified),0,2,3,·,7
SMILES,PRMT1 FP inh,mABHD4 FP,rCAG binder,TCR CD3 inh,SIAE inh
Cc1ccc(C(=S)N2CCN(Cc3ccccc3)CC2)cc1,22*,1,-6,2,3
CC(=O)OCC1=C(C(=O)O)N2C(=O)C(NC(=O)CCn3nc(C(F)(F)F)c(Br)c3C3CC3)C2SC1 (stereo unspecified),25*,9,17,-1,7
CC1=C(C)/C(=N\OS(=O)(=O)c2ccc(C)cc2)C=CC1=O,24*,8,2,6,9
CC(C)Nc1oc(Cc2cccc3ccccc23)nc1C#N,4,-9,1,-1,1
C/C=C(\C)C(=O)OC1CC(C)(C)C[C@H]2C3=CC[C@@H]4[C@@]5(C)CCC(O[C@@H]6O[C@@H](C(=O)O)[C@@H](O)C(O[C@@H]7OC[C@H](O)[C@@H](O)[C@@H]7O[C@@H]7OC(CO)C(O)[C@@H](O)[C@@H]7O)C6O[C@@H]6OC(CO)C(O)C(O)C6O)[C@@](C)(CO)[C@@H]5CC[C@]4(C)[C@]3(C)CC(O)[C@@]12CO (stereo partly specified),2,-9,45*,9,-12
O=C(O)COc1ccc(-c2nc(-c3ccccc3)c(-c3ccccc3)[nH]2)cc1,-2,-6,26,0,8
Nc1[nH]c2cc(Cl)ccc2c1C(=O)N1CCOCC1,-3,5,4,·,3
CCCOc1ccc(C(=O)Nc2cc(S(=O)(=O)N3CCOCC3)ccc2N2CCOCC2)cc1,-2,-6,-2,4,-2
CNC(=O)C1(CC(C)C)C=CCN1C(C)=O (stereo unspecified),-4,0,-2,-4,17*
Cc1ccccc1NC(=O)c1c(C)[nH]c(=S)c(C#N)c1-c1ccco1,24*,-8,17,-3,-6
CC(=O)c1ccc(NC(=O)NC2CCCCN(Cc3ccc(Cl)cc3)C2=O)cc1 (stereo unspecified),-4,-4,5,·,-11
CCC(=O)OC1(C)C(=O)C=C2C=C(c3ccc(C#N)cc3)OC=C2C1=O (stereo unspecified),11,25,42*,-1,0
CN1C2=N[C@H](c3cccc(C(F)(F)F)c3)CC(=O)N2/C(=C\c2ccccc2)[C@H]1c1ccccc1,-3,-2,·,·,1
Cc1c([N+](=O)[O-])c(C(=O)N2CCCC2)nn1C,-2,-11,1,2,2
CCCCCCCCN1C(=O)[C@@H](CC(=O)N2CCCCC2)C[C@@]2(C(=O)OC)C1=C[C@H](C(C)C)O[C@@H]2C1CC1,1,6,6,·,0
O=C(CSc1nncc(=O)[nH]1)Nc1cccc([N+](=O)[O-])c1,33*,5,6,4,0
CCc1ccc(NC(=O)C2CCCCC2C(=O)O)cc1 (stereo unspecified),-3,-2,-3,-3,7
CC1=C(SCc2ccccc2)C(=O)c2ccccc2C1=O,66*,70*,27,8,14
O=C(Nc1ccc([N+](=O)[O-])cc1)Nc1ccc(OC(F)F)c(Cl)c1,3,-29,22,40*,-284
O=C(CC(SCc1ccco1)c1ccc(O)cc1)c1cccs1 (stereo unspecified),22*,-17,-1,9,-1

# Screening data as filed in PubChem.
